From ChEMBL document CHEMBL4251754, “Identification of a Potent Tryptophan-Based TRPM8 Antagonist With in Vivo Analgesic Activity” (J Med Chem, 2018) come the findings set out here.

In general, IC50 refers to the concentration at which inhibition is half-maximal. A word on the Papp: it is a coefficient for how fast a substance crosses the barrier. In general, inhibition in vivo refers to the share of the control response that was lost under treatment.

Data set [1] concerns Mus musculus. In words: Antinociceptive activity in C57Bl/6J mouse assessed as inhibition of icilin induced wet-dog shakes at 25 mg/kg, sc pretreated 1 hr before icillin addition and measured after 30 mins by wet-dog shakes assay. It is filed as functional, organism-based. The gist of the method:
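Male C57 mice, 5 weeks, ~30 g, acclimatized 30 min on two consecutive days. Gabapentin in saline, 25 mg/kg s.c. 60 min before icilin (10 mg/kg i.p. in 20% DMSO/1% Tween 80). Wet-dog shakes counted over 30 min; mean ± SEM, n = 6; two-way ANOVA with Bonferroni.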

Data set [2] deals with T1, Transient receptor potential cation channel subfamily M member 8 (Rattus norvegicus, UniProt Q8R455). Put plainly: Antagonist activity at rat TRPM8 expressed in HEK293 cells assessed as reduction in menthol-induced calcium flux incubated for 60 mins by Fluo-4 NW-dye based fluorimetric assay. In kind it is cell-based. The gist of the method: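 HEK293 cells stably expressing rat TRPM8, seeded 2 days ahead, loaded with Fluo-4 NW containing 2.5 mM probenecid; compounds in DMSO, 60 min at 37 °C in darkness. Four baseline cycles, 100 μM menthol stimulation, 15 further cycles read (ex 485/em 535 nm). Normalized to menthol + 10 μM AMTB coexposure; DMSO controls.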
T1 sequence (Q8R455 whole entry): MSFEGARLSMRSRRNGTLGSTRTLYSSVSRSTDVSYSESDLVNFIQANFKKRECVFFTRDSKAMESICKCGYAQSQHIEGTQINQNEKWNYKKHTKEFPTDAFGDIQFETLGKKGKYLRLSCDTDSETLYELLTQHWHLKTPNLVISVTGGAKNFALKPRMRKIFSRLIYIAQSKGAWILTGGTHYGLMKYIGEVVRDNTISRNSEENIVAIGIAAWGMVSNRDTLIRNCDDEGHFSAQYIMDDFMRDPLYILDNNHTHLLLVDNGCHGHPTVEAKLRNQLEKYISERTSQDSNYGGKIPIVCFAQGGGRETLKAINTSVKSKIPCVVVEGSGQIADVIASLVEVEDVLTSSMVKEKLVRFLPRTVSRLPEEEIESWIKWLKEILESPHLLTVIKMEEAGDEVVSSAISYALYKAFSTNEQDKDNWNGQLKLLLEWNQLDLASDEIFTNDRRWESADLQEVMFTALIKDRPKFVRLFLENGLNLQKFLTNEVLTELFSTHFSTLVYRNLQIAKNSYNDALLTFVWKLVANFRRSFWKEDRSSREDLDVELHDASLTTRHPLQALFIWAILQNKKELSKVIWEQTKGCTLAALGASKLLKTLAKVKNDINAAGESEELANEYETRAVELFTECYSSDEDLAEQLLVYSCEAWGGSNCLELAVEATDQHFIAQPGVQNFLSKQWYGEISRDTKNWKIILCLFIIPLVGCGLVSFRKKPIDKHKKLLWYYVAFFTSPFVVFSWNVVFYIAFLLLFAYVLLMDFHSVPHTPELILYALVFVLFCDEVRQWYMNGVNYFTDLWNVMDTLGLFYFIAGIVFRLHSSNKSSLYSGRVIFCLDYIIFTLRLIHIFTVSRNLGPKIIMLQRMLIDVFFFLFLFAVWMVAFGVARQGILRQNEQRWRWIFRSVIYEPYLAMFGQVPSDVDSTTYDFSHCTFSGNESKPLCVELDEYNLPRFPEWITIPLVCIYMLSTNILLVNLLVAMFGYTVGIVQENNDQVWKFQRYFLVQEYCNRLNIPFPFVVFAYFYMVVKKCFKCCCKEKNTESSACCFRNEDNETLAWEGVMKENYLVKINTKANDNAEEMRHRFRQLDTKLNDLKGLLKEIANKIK
(In general: Calcium flux is commonly read through the fluorescence of an indicator in the cells.)

A short description of data set [3]: Apparent permeability of the compound in 0.01 M phosphate buffer at pH 7.4 at 0.5 mM after 24 hrs by PAMPA. In kind it is ADME. The gist of the method: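 Donor at 0.5 mM, diluted from 10 mM DMSO stock into 0.01 M phosphate buffer pH 7.4. Filter coated with 1% phosphatidylcholine in dodecane; acceptor is 5% DMSO in phosphate buffer. Incubated 24 h at room temperature with gentle shaking. Acceptor analysed by HPLC-UV at 220 nm against no-membrane references. Papp from Faller-modified Sugano equation; triplicate, with propranolol and furosemide as references.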
Background: PAMPA measures passive passage across an artificial lipid membrane.

Data set [4] concerns the target T1, Transient receptor potential cation channel subfamily M member 8. In words: (§1) Antagonist activity at rat TRPM8 expressed in HEK293 cells assessed as reduction in menthol-induced channel currents by whole cell patch clamp method. In kind it is cell-based. An outline of the steps: (§2)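 HEK293 cells grown in DMEM/10% FBS, plated on poly-L-lysine coverslips, transiently transfected 24 h later with rat TRPM8 cDNA (3.6 μg) plus EGFP marker (total cDNA 4 μg). Whole-cell recordings 24 h post-transfection on EGFP-positive cells, 3–5 MΩ pipettes. Extracellular solution (mM): 138 NaCl, 5.4 KCl, 2 CaCl2, 1 MgCl2, 10 glucose, 10 HEPES, pH 7.4. Currents evoked by 500 μM menthol, monitored at +80 and −80 mV.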
A general note: The patch-clamp technique gives a direct electrical read-out from membranes.

For data set [5], the target named is Transient receptor potential cation channel subfamily M member 8 (Rattus norvegicus) (UniProt Q8R455). The description is as §1. It is filed as cell-based. An outline of the steps:
as §2

The test system of data set [6] is Mus musculus. In words: Antinociceptive activity in sc dosed C57Bl/6J mouse assessed as inhibition of icilin induced wet-dog shakes pretreated 30 mins before icillin addition and measured after 30 mins by wet-dog shakes assay. In kind it is functional, organism-based. An outline of the steps: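 Male C57 mice, 5 weeks, ~30 g, acclimatized 30 min on two consecutive days. Compound (1, 10, 30 mg/kg; DMSO stock diluted in saline) or vehicle given s.c. 30 min before icilin 10 mg/kg i.p. (in 20% DMSO/1% Tween 80 in water). Gabapentin 25 mg/kg s.c. given 60 min before icilin. Wet-dog shakes counted over 30 min. Mean ± SEM, n = 6; two-way ANOVA with Bonferroni test.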

Data set [7] can be described thus: Drug metabolism in mouse serum assessed as (S)-2-(Dibenzylamino)-3-(1H-indol-3-yl)propanoic Acid formation after 15 to 60 mins by HPLC analysis. In kind it is ADME, cell-free. An outline of the steps:
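DMSO stock diluted 1:1000 in mouse serum (from retro-orbital blood) and stirred at 37 °C. Samples taken at 15, 30 and 60 min, extracted with dichloromethane, then analysed by C18 HPLC (0.1% TFA water/acetonitrile gradient, 220 nm) for parent and acid metabolite. Blank serum checked for interfering peaks; acetylsalicylic acid used to verify hydrolytic activity. Triplicate.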

A short description of data set [8]: Chemical stability of compound in phosphate buffer at pH 7.4 after 15 to 60 mins by HPLC analysis. In kind it is physicochemical. An outline of the steps: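 DMSO stock (10 mg/mL) diluted 1:100 in phosphate buffer and stirred at 37 °C. At 15, 30 and 60 min, extracted with dichloromethane (1:1), dried under nitrogen, reconstituted in methanol and filtered. Analysed by C18 HPLC with a 0.1% TFA water/acetonitrile gradient (5–90% B over 7 min), 0.5 mL/min, 220 nm detection. Triplicate.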

The test system of data set [9] is Mus musculus. In words: Antinociceptive activity in sc dosed C57/BL6 mouse assessed as inhibition of oxaliplatin induced cold allodynia administered as single dose injected into plantar surface of right hind paw on day 7 post oxaliplatin treatment and measured after 15 to 30 mins by acetone drop method. It is filed as functional, organism-based. An outline of the steps:
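Male C57 mice, 5 weeks, ~30 g. Oxaliplatin 6 mg/kg given on days 1, 3 and 5, with saline and 5% mannitol i.p.; tested on day 7. Antagonist stock in DMSO, diluted in saline, 0.1–1 μg injected in 25 μL into the plantar surface of the right hind paw. Acetone drop test after ~30 min habituation; paw sampled twice (~5 min apart) and averaged.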

The target in data set [10] is Transient receptor potential cation channel subfamily M member 8 (Rattus norvegicus) (UniProt Q8R455). Put plainly: Reversible antagonist activity at rat TRPM8 expressed in HEK293 cells at 100 nM assessed as reduction in menthol-induced channel currents measured after drug wash out by whole cell patch clamp method. It is filed as cell-based.
Sequence of Transient receptor potential cation channel subfamily M member 8 (Rattus norvegicus) (Q8R455 whole entry, looked up): as the sequence (Q8R455 whole entry) above
Data set [11] deals with Transient receptor potential cation channel subfamily V member 1 (Mus musculus) (UniProt Q704Y3). In words: Antagonist activity at mouse TRPV1 expressed in human SH-SY5Y cells assessed as inhibition of capsaicin induced calcium influx at 0.001 to 100 uM incubated for 60 mins by Fluo-4 NW-dye based fluorimetric assay. It is filed as cell-based. The gist of the method:
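SH-SY5Y cells stably expressing mouse TRPV1, seeded 2 days before, loaded with Fluo-4 NW plus 2.5 mM probenecid; compounds in DMSO added, 60 min at 37 °C in darkness. Four baseline cycles, then 10 μM capsaicin, recorded 15 more cycles (ex 485/em 535 nm). Signal normalized to capsaicin + 10 μM ruthenium red coexposure.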

The target in data set [12] is Transient receptor potential cation channel subfamily M member 8 (Rattus norvegicus) (UniProt Q8R455). Put plainly: Antagonist activity at rat TRPM8 expressed in HEK293 cells at 100 nM assessed as reduction in menthol-induced channel currents by whole cell patch clamp method. It is filed as cell-based.
The subject of data set [13] is Mus musculus. Put plainly: Antinociceptive activity in C57Bl/6J mouse assessed as inhibition of icilin induced wet-dog shakes at 30 mg/kg, sc pretreated 30 mins before icillin addition and measured after 30 mins by wet-dog shakes assay. In kind it is functional. The gist of the method:
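Male C57 mice, 5 weeks, ~30 g, acclimatized 30 min on two consecutive days. Compound (DMSO stock diluted in saline) given s.c. at 1, 10 or 30 mg/kg 30 min before icilin 10 mg/kg i.p. (20% DMSO/1% Tween 80). Wet-dog shakes counted over 30 min; mean ± SEM, n = 6; two-way ANOVA, Bonferroni.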

Data set [14] has as its target Transient receptor potential cation channel subfamily M member 8 (Homo sapiens, UniProt Q7Z2W7). In words: Antagonist activity at TRPM8 (unknown origin) assessed as reduction in menthol-induced calcium influx. An outline of the steps: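 HEK293 cells stably expressing rat TRPM8, seeded 2 days ahead, loaded with Fluo-4 NW plus 2.5 mM probenecid. Compounds in DMSO preincubated 60 min at 37 °C in the dark. Four baseline cycles, then stimulation with 100 μM menthol and 15 further read cycles (ex 485, em 535 nm). Signal normalized to menthol + 10 μM AMTB coexposure. DMSO vehicle controls.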

Data set [15] deals with Transient receptor potential cation channel subfamily M member 8 (Rattus norvegicus) (UniProt Q8R455). Put plainly: Reversible antagonist activity at rat TRPM8 expressed in HEK293 cells at 500 nM assessed as reduction in menthol-induced channel currents measured after drug wash out by whole cell patch clamp method. It is filed as cell-based. An outline of the steps:
(§3)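 HEK293 cells transiently transfected with rat TRPM8 cDNA plus EGFP marker, recorded 24 h later by whole-cell patch clamp on EGFP-positive cells (3–5 MΩ pipettes). Extracellular (mM): 138 NaCl, 5.4 KCl, 2 CaCl2, 1 MgCl2, 10 glucose, 10 HEPES, pH 7.4. Currents evoked by 500 μM menthol, read at +80 and −80 mV; compound added during menthol exposure.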

Data set [16] has the same target. In words: Antagonist activity at rat TRPM8 expressed in HEK293 cells at 500 nM assessed as reduction in menthol-induced channel currents by whole cell patch clamp method. In kind it is cell-based. An outline of the steps: as §3

The source made the active and inactive calls. No cut-off for these calls is given here.

Sequence of Transient receptor potential cation channel subfamily V member 1 (Mus musculus) (Q704Y3 whole entry): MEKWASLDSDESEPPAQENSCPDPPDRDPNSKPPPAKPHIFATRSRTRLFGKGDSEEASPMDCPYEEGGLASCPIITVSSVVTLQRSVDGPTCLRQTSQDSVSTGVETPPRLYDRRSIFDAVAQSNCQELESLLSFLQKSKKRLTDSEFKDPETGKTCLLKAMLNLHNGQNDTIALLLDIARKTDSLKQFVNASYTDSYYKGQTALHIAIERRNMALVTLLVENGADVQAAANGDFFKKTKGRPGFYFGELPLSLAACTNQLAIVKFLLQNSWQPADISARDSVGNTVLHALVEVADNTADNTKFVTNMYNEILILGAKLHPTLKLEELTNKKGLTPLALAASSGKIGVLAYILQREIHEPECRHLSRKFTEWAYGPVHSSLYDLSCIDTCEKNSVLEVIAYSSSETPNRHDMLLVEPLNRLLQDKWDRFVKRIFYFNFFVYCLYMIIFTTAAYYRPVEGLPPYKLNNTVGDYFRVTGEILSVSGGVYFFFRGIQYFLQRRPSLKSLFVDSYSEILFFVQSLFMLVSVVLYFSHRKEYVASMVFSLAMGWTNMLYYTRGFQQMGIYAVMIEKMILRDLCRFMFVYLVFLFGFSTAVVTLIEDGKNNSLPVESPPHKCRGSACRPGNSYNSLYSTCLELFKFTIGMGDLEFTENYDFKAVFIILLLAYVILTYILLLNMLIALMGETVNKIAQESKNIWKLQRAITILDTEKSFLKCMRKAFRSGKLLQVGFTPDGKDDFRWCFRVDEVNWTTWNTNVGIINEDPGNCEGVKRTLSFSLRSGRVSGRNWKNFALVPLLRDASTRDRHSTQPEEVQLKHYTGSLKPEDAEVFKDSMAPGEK
Sequence of Transient receptor potential cation channel subfamily M member 8 (Homo sapiens, UniProt Q7Z2W7) (Q7Z2W7 whole entry): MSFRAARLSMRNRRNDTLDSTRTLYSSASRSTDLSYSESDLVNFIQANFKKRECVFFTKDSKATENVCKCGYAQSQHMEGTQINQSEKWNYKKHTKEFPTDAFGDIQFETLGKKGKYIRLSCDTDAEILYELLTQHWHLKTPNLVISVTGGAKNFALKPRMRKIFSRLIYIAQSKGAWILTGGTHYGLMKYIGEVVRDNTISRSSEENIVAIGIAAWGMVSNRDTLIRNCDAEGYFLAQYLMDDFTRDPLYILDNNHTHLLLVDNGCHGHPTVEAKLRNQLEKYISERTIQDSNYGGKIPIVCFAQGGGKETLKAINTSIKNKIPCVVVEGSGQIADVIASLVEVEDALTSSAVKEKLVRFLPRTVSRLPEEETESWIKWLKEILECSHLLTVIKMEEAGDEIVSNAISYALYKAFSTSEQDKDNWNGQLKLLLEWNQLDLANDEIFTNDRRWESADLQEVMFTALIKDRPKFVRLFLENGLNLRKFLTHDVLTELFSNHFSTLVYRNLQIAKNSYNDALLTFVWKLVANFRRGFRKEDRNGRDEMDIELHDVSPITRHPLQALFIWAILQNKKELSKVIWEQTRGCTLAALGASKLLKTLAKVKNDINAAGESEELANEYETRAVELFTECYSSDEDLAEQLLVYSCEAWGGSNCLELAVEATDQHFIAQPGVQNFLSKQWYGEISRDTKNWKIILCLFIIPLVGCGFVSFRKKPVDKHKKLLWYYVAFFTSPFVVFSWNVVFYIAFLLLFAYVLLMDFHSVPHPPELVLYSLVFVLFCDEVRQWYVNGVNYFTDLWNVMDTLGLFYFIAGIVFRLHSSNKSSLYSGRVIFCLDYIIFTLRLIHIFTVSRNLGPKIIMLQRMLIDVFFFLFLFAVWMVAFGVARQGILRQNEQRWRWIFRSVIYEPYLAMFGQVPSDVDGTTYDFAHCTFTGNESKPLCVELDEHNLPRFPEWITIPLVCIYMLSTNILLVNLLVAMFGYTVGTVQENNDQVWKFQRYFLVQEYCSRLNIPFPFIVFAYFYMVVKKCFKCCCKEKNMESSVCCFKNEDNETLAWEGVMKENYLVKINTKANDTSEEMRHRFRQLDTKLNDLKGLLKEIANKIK

As to `NCC1(CC(=O)O)CCCCC1`, in the data set with Mus musculus [1], the inhibition result was “Active”.

For the compound `O=C(O)c1ccc(CN2CCc3c([nH]c4ccccc34)C2c2ccccc2)cc1` (racemic), the IC50 in [2] is more than 100000 nM.

As for `O=C(O)[C@H](Cc1c[nH]c2ccccc12)N(Cc1ccccc1)Cc1ccccc1`, the apparent permeability (Papp) at 24 h, 500 µM in [3] stood at 3.17 ×10⁻⁶ cm/s. Moreover, the IC50 in data set [2] worked out at 8200 nM.

Turning to `O=[N+]([O-])c1ccc(CN(CCc2c[nH]c3ccccc23)Cc2ccccc2)cc1`, the 50% inhibitory concentration (IC50) in data set [2] was 3000 nM.

`Cc1cccc(COc2ccccc2C(=O)N(CCCN)Cc2cccs2)c1`: the IC50 in [2] was 6500 nM.

With `O=C(CN1CCc2c([nH]c3ccccc23)C1c1ccccc1)c1ccccc1` (racemic), in data set [2], the IC50 was 1600 nM.

`Cn1cc(CCN(Cc2ccccc2)Cc2ccccc2)c2ccccc21`: the IC50 in [2] amounted to 3300 nM.

`COC(=O)[C@H](Cc1c[nH]c2ccccc12)N(Cc1ccccc1)Cc1ccccc1`: the results for the IC50 in data set [4] and in data set [2] were 0.2 nM and 40 nM, respectively. Besides, the inhibition result (in data set [5]; with Mus musculus [6]; in the data set on Mus musculus [9]) was “Dose-dependent effect” in each case. Besides, the Drug metabolism entry in [7] was “Metabolite_Detected”. In addition, the Papp at 24 h, 500 µM in data set [3] worked out at 0.97 ×10⁻⁶ cm/s. Also, the Stability entry in data set [8] was “Stable”. Moreover, the inhibition result in data set [10] and in data set [12] was “Active” throughout. Moreover, in data set [11], the inhibition entry is “inactive”. Also, the inhibition in vivo at 30 mg/kg with Mus musculus [13] was found to be 63%.

Turning to `c1ccc(COc2ccc3[nH]cc(CCN(Cc4ccccc4)Cc4ccccc4)c3c2)cc1`, the half-inhibitory concentration (IC50) in data set [2] came to 1900 nM.

For `COC(=O)[C@@H](Cc1c[nH]c2ccccc12)N(Cc1ccccc1)Cc1ccccc1`, in [4], the 50% inhibitory concentration (IC50) was 865 nM.

Regarding `O=[N+]([O-])c1ccc(Sc2[nH]c3ccccc3c2CCN(Cc2ccccc2)Cc2ccccc2)c([N+](=O)[O-])c1`, in data set [2], the IC50 is 2200 nM.

For `O=[N+]([O-])c1ccc(CN2CCc3c([nH]c4ccccc34)C2c2ccccc2)cc1` (racemic), in [2], the IC50 came to 3300 nM.

Regarding `CC(C)(C)c1ccc(NC(=O)N2CCN(c3ncccc3Cl)CC2)cc1`, the IC50 in [14] was 475 nM.

`c1ccc(CN(CCc2c[nH]c3ccccc23)Cc2ccccc2)cc1`: the IC50 in data set [2] was determined as 3200 nM.

Consider `c1ccc(CN(CCc2c[nH]c3ccccc23)CC2CCCCC2)cc1`, for which the figures for the concentration for half-maximal inhibition (IC50) in data set [4] and in [2] were 3.5 nM and 600 nM, respectively. Also, the inhibition result in data set [5] was “Dose-dependent effect”. In addition, the inhibition result in data set [15] and in data set [16] was “Active” throughout. Also, the inhibition result in data set [11] was “inactive”.

In the case of `c1cc2c3c(cccc3c1)CN(CCc1c[nH]c3ccccc13)C2`, the IC50 in [2] turned out to be 11800 nM.
